Measured values: ChEMBL document CHEMBL4673384, “Studying Histone Deacetylase Inhibition and Apoptosis Induction of Psammaplin A Monomers with Modified Thiol Group” (ACS Med Chem Lett, 2021)
pIC50: −log10 of the molar value. Activity calls are given as the source filed them. The calls are words filed in the database; no cut-off is given here.

Experiments:
[1] = biological target: T1, Protein deacetylase HDAC6 (Homo sapiens, UniProt Q9UBN7); test: Inhibition of recombinant full length C-terminal FLAG-tagged human HDAC6 expressed in baculovirus infected Sf9 cells using Boc-Lys(Ac)-AMC as substrate preincubated for 15 mins followed by substrate addition and measured after 60 mins by fluorescence based assay
T1 sequence (Q9UBN7 whole entry): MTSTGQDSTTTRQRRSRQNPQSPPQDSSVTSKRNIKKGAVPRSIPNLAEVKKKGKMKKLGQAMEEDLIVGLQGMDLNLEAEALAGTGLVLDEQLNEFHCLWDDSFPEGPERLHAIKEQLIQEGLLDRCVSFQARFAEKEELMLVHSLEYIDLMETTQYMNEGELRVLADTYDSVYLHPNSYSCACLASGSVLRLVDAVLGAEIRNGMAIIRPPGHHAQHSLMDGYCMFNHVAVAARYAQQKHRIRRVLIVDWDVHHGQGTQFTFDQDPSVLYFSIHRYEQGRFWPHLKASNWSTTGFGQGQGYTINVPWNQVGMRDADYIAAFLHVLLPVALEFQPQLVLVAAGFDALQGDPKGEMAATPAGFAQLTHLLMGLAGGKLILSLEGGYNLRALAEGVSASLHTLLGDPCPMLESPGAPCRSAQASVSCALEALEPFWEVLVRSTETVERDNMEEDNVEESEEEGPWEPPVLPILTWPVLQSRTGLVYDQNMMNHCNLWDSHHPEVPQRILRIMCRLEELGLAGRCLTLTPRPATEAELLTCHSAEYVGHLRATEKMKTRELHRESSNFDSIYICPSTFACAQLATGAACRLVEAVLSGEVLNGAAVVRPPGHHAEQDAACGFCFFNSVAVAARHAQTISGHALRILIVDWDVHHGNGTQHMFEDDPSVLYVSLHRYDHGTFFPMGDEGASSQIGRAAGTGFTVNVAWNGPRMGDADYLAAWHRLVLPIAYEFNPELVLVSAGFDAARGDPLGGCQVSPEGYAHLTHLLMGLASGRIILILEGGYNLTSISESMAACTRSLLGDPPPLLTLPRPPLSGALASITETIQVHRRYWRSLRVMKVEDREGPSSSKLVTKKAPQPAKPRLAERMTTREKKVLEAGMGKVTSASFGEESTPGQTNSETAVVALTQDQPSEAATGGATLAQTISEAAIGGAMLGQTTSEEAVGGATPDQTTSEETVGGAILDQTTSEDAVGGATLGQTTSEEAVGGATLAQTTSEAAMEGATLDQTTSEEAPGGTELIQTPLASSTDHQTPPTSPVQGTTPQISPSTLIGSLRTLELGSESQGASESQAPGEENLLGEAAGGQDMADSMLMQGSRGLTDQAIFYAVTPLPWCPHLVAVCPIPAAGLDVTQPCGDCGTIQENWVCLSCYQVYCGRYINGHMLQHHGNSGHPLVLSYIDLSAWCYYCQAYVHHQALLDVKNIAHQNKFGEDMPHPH

[2] = biological target: Histone deacetylase 3/Nuclear receptor corepressor 2 (HDAC3/NCoR2) (Homo sapiens, UniProt O15379); test: Inhibition of C-terminal His-tagged recombinant human HDAC3 (1 to 428 residues)/N-terminal GST-tagged recombinant human NCoR2 (395 to 489 residues) co-expressed in baculovirus infected Sf9 cells using Boc-Lys(Ac)-AMC as substrate preincubated for 15 mins followed by substrate addition and measured after 60 mins by fluorescence based assay
Histone deacetylase 3/Nuclear receptor corepressor 2 (HDAC3/NCoR2), sequence (O15379 whole entry, the tested form may be a part): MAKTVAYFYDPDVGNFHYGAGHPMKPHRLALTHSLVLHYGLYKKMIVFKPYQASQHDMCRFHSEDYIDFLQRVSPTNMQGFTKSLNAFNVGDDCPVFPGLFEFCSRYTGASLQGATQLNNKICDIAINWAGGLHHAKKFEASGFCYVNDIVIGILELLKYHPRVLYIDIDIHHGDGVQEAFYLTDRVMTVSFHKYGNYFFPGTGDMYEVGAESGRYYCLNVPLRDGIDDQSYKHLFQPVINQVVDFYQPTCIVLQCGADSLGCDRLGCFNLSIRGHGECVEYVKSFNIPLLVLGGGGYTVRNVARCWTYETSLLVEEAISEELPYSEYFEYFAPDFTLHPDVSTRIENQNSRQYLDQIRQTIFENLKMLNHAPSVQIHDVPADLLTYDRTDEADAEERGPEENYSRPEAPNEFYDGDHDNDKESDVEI
Histone deacetylase 3/Nuclear receptor corepressor 2 (HDAC3/NCoR2), sequence (Q9Y618 whole entry, further chain, the tested form may be a part): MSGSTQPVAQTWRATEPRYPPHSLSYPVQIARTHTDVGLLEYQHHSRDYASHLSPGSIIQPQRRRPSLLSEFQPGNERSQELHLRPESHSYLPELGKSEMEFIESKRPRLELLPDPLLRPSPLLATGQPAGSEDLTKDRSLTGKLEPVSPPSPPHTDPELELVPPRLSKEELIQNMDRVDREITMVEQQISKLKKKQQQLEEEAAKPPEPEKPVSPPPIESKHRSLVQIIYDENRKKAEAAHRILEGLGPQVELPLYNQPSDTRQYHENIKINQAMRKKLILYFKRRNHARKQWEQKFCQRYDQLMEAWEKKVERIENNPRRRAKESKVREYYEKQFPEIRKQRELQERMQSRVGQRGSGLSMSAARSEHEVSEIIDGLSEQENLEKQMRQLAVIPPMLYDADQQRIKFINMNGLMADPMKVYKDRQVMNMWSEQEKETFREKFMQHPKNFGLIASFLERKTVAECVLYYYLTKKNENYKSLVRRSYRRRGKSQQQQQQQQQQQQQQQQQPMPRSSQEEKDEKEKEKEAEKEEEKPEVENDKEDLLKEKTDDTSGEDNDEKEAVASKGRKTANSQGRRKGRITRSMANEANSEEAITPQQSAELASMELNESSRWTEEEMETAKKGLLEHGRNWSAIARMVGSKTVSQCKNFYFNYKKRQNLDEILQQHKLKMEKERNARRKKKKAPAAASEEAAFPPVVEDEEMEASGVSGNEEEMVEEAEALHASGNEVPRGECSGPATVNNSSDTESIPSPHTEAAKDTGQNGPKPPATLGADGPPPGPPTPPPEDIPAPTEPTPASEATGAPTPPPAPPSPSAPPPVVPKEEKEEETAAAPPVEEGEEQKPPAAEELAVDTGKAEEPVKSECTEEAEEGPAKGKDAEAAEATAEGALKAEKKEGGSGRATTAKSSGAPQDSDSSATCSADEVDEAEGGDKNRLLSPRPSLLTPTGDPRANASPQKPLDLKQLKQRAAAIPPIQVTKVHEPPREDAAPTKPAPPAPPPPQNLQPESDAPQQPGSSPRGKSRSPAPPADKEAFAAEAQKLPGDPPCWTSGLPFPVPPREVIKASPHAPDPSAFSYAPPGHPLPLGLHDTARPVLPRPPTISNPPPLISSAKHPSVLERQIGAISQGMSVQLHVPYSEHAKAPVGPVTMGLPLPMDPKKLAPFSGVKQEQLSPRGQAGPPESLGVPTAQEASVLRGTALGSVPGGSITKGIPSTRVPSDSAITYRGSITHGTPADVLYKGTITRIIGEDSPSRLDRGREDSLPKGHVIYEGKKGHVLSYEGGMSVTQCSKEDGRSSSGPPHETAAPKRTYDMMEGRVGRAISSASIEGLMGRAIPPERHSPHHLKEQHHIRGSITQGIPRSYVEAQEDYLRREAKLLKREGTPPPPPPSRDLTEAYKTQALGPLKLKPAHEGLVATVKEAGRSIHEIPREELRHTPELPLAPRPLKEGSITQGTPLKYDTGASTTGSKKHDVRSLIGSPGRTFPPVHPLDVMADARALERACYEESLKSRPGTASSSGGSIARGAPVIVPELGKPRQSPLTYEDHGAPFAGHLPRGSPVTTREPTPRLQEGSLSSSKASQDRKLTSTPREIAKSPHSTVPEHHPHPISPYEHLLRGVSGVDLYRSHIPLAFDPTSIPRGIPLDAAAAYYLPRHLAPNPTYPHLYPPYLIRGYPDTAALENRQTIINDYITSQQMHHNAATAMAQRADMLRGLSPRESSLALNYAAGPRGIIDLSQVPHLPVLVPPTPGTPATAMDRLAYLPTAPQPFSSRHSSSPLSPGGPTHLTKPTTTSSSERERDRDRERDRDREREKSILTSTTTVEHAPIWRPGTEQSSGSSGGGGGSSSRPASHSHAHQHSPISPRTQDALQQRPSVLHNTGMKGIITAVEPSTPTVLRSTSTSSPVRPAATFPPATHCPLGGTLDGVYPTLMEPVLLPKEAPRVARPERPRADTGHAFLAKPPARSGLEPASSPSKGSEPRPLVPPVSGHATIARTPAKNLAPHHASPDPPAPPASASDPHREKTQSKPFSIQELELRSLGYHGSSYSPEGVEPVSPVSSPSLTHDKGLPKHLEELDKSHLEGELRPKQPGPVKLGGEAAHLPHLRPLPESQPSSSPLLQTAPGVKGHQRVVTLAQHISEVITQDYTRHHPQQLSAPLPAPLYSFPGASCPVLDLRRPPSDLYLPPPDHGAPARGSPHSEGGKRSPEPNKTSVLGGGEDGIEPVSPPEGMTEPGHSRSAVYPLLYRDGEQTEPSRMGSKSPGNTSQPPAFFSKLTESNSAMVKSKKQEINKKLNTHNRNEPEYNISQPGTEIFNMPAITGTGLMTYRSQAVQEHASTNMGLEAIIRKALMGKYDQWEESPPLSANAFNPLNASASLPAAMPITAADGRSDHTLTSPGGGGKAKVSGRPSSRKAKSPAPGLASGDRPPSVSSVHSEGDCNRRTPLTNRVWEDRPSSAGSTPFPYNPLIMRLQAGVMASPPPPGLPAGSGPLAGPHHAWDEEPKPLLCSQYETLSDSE

Histone deacetylase 2 [3] = biological target: T2, Histone deacetylase 2 (Homo sapiens, UniProt Q92769); test: Inhibition of recombinant full length C-terminal FLAG-tagged human HDAC2 expressed in baculovirus infected Sf9 cells using Boc-Lys(Ac)-AMC as substrate preincubated for 15 mins followed by substrate addition and measured after 60 mins by fluorescence based assay
T2 sequence (Q92769 whole entry): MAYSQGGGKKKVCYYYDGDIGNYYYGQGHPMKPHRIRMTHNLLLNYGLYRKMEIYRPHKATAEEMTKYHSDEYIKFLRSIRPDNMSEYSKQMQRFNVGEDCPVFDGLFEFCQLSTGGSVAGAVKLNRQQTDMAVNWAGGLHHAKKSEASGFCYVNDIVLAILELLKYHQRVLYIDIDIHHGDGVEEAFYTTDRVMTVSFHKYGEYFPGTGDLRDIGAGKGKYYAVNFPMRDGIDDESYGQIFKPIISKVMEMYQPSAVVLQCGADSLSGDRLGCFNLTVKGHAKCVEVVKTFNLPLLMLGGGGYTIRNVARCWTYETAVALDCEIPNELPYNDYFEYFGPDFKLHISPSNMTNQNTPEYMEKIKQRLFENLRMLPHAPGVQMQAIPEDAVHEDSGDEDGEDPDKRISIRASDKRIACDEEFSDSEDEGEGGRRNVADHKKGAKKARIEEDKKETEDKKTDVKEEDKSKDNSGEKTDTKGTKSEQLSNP

Histone deacetylase 1 [4] = biological target: T3, Histone deacetylase 1 (Homo sapiens, UniProt Q13547); test: Inhibition of recombinant full length C-terminal FLAG/His-tagged human HDAC1 expressed in baculovirus infected Sf9 cells using Boc-Lys(Ac)-AMC as substrate preincubated for 15 mins followed by substrate addition and measured after 60 mins by fluorescence based assay
T3 sequence (Q13547 whole entry): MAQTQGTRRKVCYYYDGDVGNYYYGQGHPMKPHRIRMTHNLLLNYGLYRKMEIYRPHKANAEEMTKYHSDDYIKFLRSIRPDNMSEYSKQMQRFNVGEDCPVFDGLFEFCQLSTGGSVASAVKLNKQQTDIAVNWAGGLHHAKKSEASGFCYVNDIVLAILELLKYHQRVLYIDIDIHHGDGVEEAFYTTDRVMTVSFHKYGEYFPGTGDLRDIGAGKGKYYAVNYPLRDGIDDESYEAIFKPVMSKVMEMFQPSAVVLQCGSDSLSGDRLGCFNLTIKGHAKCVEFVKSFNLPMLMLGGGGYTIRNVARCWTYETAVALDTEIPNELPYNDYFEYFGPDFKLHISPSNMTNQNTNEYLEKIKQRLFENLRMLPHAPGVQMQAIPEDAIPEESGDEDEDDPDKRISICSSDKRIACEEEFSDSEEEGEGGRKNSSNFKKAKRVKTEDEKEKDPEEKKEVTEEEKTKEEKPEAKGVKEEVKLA

HL-60 [5] = test: Growth inhibition of human HL-60 cells after 72 hrs by trypan blue dye based assay; type: functional; conditions: for GI50: Homo sapiens, HL-60
Method in brief: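 HL-60 leukemia cells were exposed to compound for 72 h. Growth inhibition is reported as IG50 (half the growth inhibition concentration), as means plus SD of three independent experiments.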

[6] = Antiproliferative activity against mouse LL/2 cells assessed as cell growth inhibition incubated for 96 hrs by MTT assay; type: functional, Lewis lung carcinoma
HCT-116 = test: Antiproliferative activity against human HCT-116 cells assessed as cell growth inhibition incubated for 96 hrs by MTT assay; type: functional
A549 = test: Antiproliferative activity against human A549 cells assessed as cell growth inhibition incubated for 96 hrs by MTT assay; type: functional
MCF7 = test: Antiproliferative activity against human MCF7 cells assessed as cell growth inhibition incubated for 96 hrs by MTT assay; type: functional
Histone deacetylase 1 [7] = biological target: T3, Histone deacetylase 1; test: Inhibition of HDAC1 in human HL-60 cells assessed as increase in Ac-H3 level at 2 uM incubated for 24 hrs by Western blot analysis; type: cell-based
Method in brief: (§1)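 Compound given to HL-60 cells for 24 h at the stated concentrations, then lysed. Acetyl-histone H3 and acetyl-α-tubulin levels were read by Western blot, with total H3, α-tubulin or β-actin as references.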

HL-60 [8] = test: Induction of apoptosis in human HL-60 cells assessed as necrotic cells at 40 uM incubated for 24 hrs by propidium iodide and annexin-V FITC staining based FACS analysis (reference value: 0.1 %); type: functional
HL-60 [9] = test: Induction of apoptosis in human HL-60 cells assessed as necrotic cells at 20 uM incubated for 24 hrs by propidium iodide and annexin-V FITC staining based FACS analysis (reference value: 0.1 %); type: functional
HL-60 [10] = test: Induction of apoptosis in human HL-60 cells assessed as early apoptotic cells at 20 uM incubated for 24 hrs by propidium iodide and annexin-V FITC staining based FACS analysis (reference value: 2.0 %); type: functional
HL-60 [11] = test: Induction of apoptosis in human HL-60 cells assessed as late apoptotic cells at 20 uM incubated for 24 hrs by propidium iodide and annexin-V FITC staining based FACS analysis (reference value: 1.7 %); type: functional
HL-60 [12] = test: Induction of apoptosis in human HL-60 cells assessed as viable cells at 20 uM incubated for 24 hrs by propidium iodide and annexin-V FITC staining based FACS analysis (reference value: 96.3 %); type: functional; conditions: read-out: Activity
HL-60 [13] = test: Induction of apoptosis in human HL-60 cells assessed as viable cells at 40 uM incubated for 24 hrs by propidium iodide and annexin-V FITC staining based FACS analysis (reference value: 96.3 %); type: functional; conditions: read-out: Activity
HL-60 [14] = test: Induction of apoptosis in human HL-60 cells assessed as early apoptotic cells at 40 uM incubated for 24 hrs by propidium iodide and annexin-V FITC staining based FACS analysis (reference value: 2.0 %); type: functional
HL-60 [15] = test: Induction of apoptosis in human HL-60 cells assessed as late apoptotic cells at 40 uM incubated for 24 hrs by propidium iodide and annexin-V FITC staining based FACS analysis (reference value: 1.7 %); type: functional
Histone deacetylase 2 [16] = biological target: T2, Histone deacetylase 2; test: Inhibition of HDAC2 in human HL-60 cells assessed as increase in Ac-H3 level at 20 uM incubated for 24 hrs by Western blot analysis; type: cell-based; method in brief: as §1
[17] = biological target: Histone deacetylase 3 (Homo sapiens) (UniProt O15379); test: Inhibition of HDAC3 in human HL-60 cells assessed as increase in Ac-H3 level at 20 uM incubated for 24 hrs by Western blot analysis; type: cell-based; method in brief: as §1
Histone deacetylase 3 (Homo sapiens), sequence (O15379 whole entry): as the sequence (O15379 whole entry, the tested form may be a part) above

Histone deacetylase 1 [18] = biological target: T3, Histone deacetylase 1; test: Inhibition of HDAC1 in human HL-60 cells assessed as increase in Ac-H3 level at 20 uM incubated for 24 hrs by Western blot analysis; type: cell-based; method in brief: as §1
HL-60 [19] = test: Induction of apoptosis in human HL-60 cells assessed as necrotic cells at 20 uM incubated for 24 hrs by propidium iodide and annexin-V FITC staining based FACS analysis (reference value: 0.5 %); type: functional
HL-60 [20] = test: Induction of apoptosis in human HL-60 cells assessed as late apoptotic cells at 20 uM incubated for 24 hrs by propidium iodide and annexin-V FITC staining based FACS analysis (reference value: 3.7 %); type: functional
HL-60 [21] = test: Induction of apoptosis in human HL-60 cells assessed as early apoptotic cells at 20 uM incubated for 24 hrs by propidium iodide and annexin-V FITC staining based FACS analysis (reference value: […]); type: functional
HL-60 [22] = test: Induction of apoptosis in human HL-60 cells assessed as viable cells at 20 uM incubated for 24 hrs by propidium iodide and annexin-V FITC staining based FACS analysis (reference value: 93.9 %); type: functional; conditions: read-out: Activity

Row | SMILES | pIC50 [1] | pIC50 [2] | pIC50 (Histone deacetylase 2 [3]) | pIC50 (Histone deacetylase 1 [4]) | IG50 (HL-60 [5]) [µM] | further results
1 | O=C(CCCNC(=O)/C(Cc1ccc(O)c(Br)c1)=N/O)NO | < 5.00 | < 5.00 | < 5.00 | 6.00 | >40 | –
2 | CCCCNC(=O)/C(Cc1ccc(O)c(Br)c1)=N/O | < 5.00 | < 5.00 | < 5.00 | < 5.00 | – | GI50 (HL-60 [5]): 36 µM
3 | O=C(CNC(=O)/C(Cc1ccc(O)c(Br)c1)=N/O)NO | < 5.00 | 5.91 | 5.04 | 5.53 | >40 | –
4 | O=C(CCCCNC(=O)/C(Cc1ccc(O)c(Br)c1)=N/O)NO | 5.89 | 6.60 | < 5.00 | 6.36 | >40 | –
5 | Nc1cc(F)ccc1NC(=O)/C=C/c1cnn(C/C=C/c2ccccc2)c1 | – | – | – | – | 6.1 | IG50 [6]: 10.8 µM; IG50 (HCT-116): 22 µM; IG50 (A549): 28.3 µM; IG50 (MCF7): 30 µM; inhibition (Histone deacetylase 1 [7]): inactive; Activity (HL-60 [8]): 2.9%; Activity (HL-60 [9]): 0.5%; Activity (HL-60 [10]): 3%; Activity (HL-60 [11]): 7.2%; viability at 20 µM (HL-60 [12]): 89.3%; viability at 40 µM (HL-60 [13]): 75.1%; Activity (HL-60 [14]): 4.8%; Activity (HL-60 [15]): 17.2%
6 | Nc1ccccc1NC(=O)CCCCNC(=O)/C(Cc1ccc(O)c(Br)c1)=N/O | < 5.00 | 5.84 | 5.01 | < 5.00 | >40 | –
7 | O=C(NCCO)/C(Cc1ccc(O)c(Br)c1)=N/O | < 5.00 | < 5.00 | < 5.00 | < 5.00 | – | inhibition (Histone deacetylase 2 [16]): inactive; inhibition [17]: inactive; inhibition (Histone deacetylase 1 [18]): inactive; Activity (HL-60 [19]): 0.1%; Activity (HL-60 [20]): 3.7%; Activity (HL-60 [21]): 1.7%; viability at 20 µM (HL-60 [22]): 94.4%; GI50 (HL-60 [5]): 20 µM
